Source: article PMC8653574 (Bioorganic & medicinal chemistry letters, 2018)
“Also recorded” adds a separate entry of the source.

Assays:
Assay type in all cases: cell-based, human
C4–2 cells [1] = assay: Acridine orange/ethidium bromide; conditions: 48 h incubation
How it was run: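 C4–2 cells were double-stained with acridine orange, which marks live and dead cells, and ethidium bromide, which marks dead cells only. Cell morphology was then examined to tell apoptosis from necrosis.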

[2] = system: PARP1 cleavage in C4–2 cells; assay: PARP1 cleavage assay; conditions: C4–2 cells treated with compound
C4–2 cells [3] = assay: DNA ladder; conditions: 10 μM, 48 h
C4–2 cells [4] = assay: Wound healing; conditions: 12 h, 24 h and 48 h
How it was run: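 A scratch was made in a C4–2 monolayer. The wounded cells were incubated for a further 12, 24 and 48 h. Images were taken at the start and at each interval to assess migration.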

[5] = system: reactive oxygen species (ROS) in C4–2 cells; assay: ROS accumulation by DCFDA staining; conditions: 10 μM, 48 h
How it was run: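 C4–2 cells were left untreated or exposed for 48 h to test compound at 10 μM or H2O2 at 10 μM as positive control. Intracellular ROS was stained with DCFDA and quantified.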

Row | Molecule | AO/EB staining: mode of cell death (C4–2 cells [1]) | PARP1 cleavage (cleaved PARP level) [2] | DNA ladder formation (C4–2 cells [3]) | inhibition of cell migration (C4–2 cells [4]) | ROS level (DCFDA staining) [5]
1 | COc1ccc2c(C3CC(c4ccncc4)=NO3)c[nH]c2c1 (stereo not drawn) [6c] | triggered apoptosis | induced apoptosis | triggered the formation of DNA ladder | potently inhibit C4–2 cell migration; also recorded: strong anti-cell motility property | 
2 | H2O2 |  |  |  |  | high DCFDA staining
3 | Cc1c(C2CC(c3ccncc3)=NO2)c2ccccc2n1Cc1ccc(Cl)cc1 (stereo not drawn) [6i] | triggered apoptosis | induced apoptosis | triggered the formation of DNA ladder | potently inhibit C4–2 cell migration; also recorded: strong anti-cell motility property | 
